One block for each molecule: values may come before it. Active and inactive are the calls of the source. No cut-off for these calls is given here.
Key:
[1] = Half-life for hydrolysis was determined from kinetic constant.; type: ADME
Summary of the method: (§1)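 Spontaneous hydrolysis in 0.1 M HEPES, 0.5 M NaCl, pH 7.5, 10% v/v DMSO final, 25 °C. Inhibitor added from 2.9–5.0 mM DMSO stock. Ring opening followed as absorbance decrease at 385 nm (ε385 = 3300 M⁻¹ cm⁻¹). Half-life from the first-order rate. Two determinations, standard errors ±15% or less.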

[2] = target: T1, Cathepsin G (Homo sapiens) (UniProt P08311); assay: The second order inactivation rate constant was expressed as inhibition of cathepsin G (Cat G).Inhibitor concentrations were 35-710 uM
T1 sequence (whole entry): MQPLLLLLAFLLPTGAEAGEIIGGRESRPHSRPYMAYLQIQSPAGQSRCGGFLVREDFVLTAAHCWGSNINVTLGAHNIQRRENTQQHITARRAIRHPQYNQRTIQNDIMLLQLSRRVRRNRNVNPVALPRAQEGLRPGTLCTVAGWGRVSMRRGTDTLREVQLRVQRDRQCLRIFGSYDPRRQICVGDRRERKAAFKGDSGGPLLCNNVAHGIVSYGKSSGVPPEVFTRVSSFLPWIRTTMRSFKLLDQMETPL
Summary of the method: (§2)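 Kitz–Wilson incubation method. Enzyme was preincubated with inhibitor (added in DMSO) in 0.1 M HEPES, 0.5 M NaCl, pH 7.5, at 25 °C. Aliquots were taken over time and diluted into pNA substrate: HLE MeO-Suc-Ala-Ala-Pro-Val-pNA (0.2–0.5 mM), PPE Suc-Ala-Ala-Ala-pNA, ChT and Cat G Suc-Val-Pro-Phe-pNA (0.4–0.5 mM). Release was read at 410 nm. kobs/[I] from ln(v0/vt) vs time. Mean of two determinations. Fast rates measured with equimolar inhibitor and enzyme.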

[3] = target: T2, Neutrophil elastase (Homo sapiens) (UniProt P08246); assay: Second order inactivation rate constant for inhibition of human leukocyte elastase.; summary of the method: as §2
T2 sequence (whole entry): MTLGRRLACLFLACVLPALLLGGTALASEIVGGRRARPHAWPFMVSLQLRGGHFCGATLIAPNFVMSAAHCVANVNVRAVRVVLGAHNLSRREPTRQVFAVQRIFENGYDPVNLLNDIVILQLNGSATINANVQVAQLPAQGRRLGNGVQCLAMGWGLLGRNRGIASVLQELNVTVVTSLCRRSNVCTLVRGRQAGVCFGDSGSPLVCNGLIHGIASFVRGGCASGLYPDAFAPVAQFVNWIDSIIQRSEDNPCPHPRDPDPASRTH

[4] = target: T2, Neutrophil elastase (Homo sapiens); assay: The second order inactivation rate constant expressed as inhibition of human leukocyte elastase (HLE). Inhibitor concentrations were 0.07-710 uM; summary of the method: as §2
[5] = target: T2, Neutrophil elastase (Homo sapiens); assay: Inhibition of human leukocyte elastase.; summary of the method: as §2
[6] = target: T3, Chymotrypsin-like elastase family member 2A (Sus scrofa) (UniProt P08419); assay: The second order inactivation rate constant expressed as inhibition of porcine pancreatic elastase (PPE).Inhibitor concentrations were 0.04-2.0 mM
T3 sequence (whole entry): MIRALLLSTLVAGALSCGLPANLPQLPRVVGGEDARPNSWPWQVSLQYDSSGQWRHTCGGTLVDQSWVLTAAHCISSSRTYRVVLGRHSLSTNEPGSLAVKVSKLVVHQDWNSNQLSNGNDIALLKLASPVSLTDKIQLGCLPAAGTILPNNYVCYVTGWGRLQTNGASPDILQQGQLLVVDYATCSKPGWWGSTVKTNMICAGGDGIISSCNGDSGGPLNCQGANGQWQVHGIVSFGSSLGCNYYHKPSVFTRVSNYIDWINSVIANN

[7] = target: Chymotrypsinogen A (Bos taurus) (UniProt P00766); assay: The second order inactivation rate constant was expressed as inhibition of chymotrypsin (ChT). Inhibitor concentrations were 3.4-70 uM; summary of the method: as §2
[8] = target: T2, Neutrophil elastase (Homo sapiens); assay: Inhibition of human leukocyte elastase(HLE) at 0.7-1.7 uM; summary of the method: as §2
[9] = target: T3, Chymotrypsin-like elastase family member 2A (Sus scrofa); assay: The second order inactivation rate constant was expressed as inhibition of porcine pancreatic elastase (PPE). Inhibitor concentrations were 34-56 uM; summary of the method: as §2
[10] = target: Chymotrypsinogen A (Bos taurus) (UniProt P00766); assay: The second order inactivation rate constant was expressed as inhibition of chymotrypsin (ChT).Inhibitor concentrations were 360-570 uM; summary of the method: as §2
[11] = target: T2, Neutrophil elastase (Homo sapiens); assay: The second order inactivation rate constant was expressed as inhibition of human leukocyte elastase (HLE). Inhibitor concentrations were 0.4-4 uM; summary of the method: as §2
[12] = target: T3, Chymotrypsin-like elastase family member 2A (Sus scrofa); assay: The second order inactivation rate constant was expressed as inhibition of porcine pancreatic elastase (PPE).Inhibitor concentrations were 2-600 uM; summary of the method: as §2
[13] = Half-life for hydrolysis of compound was determined from kinetic constant.; type: ADME; summary of the method: as §1
[14] = target: T1, Cathepsin G (Homo sapiens); assay: Inhibition of cathepsin G at 35-710 uM; summary of the method: as §2
[15] = target: T2, Neutrophil elastase (Homo sapiens); assay: The second order inactivation rate constant was expressed as inhibition of human leukocyte elastase.; summary of the method: as §2
[16] = target: T1, Cathepsin G (Homo sapiens); assay: The second order inactivation rate constant was expressed as inhibition of cathepsin G(Cat G).Inhibitor concentrations were 35-710 uM; No inhibition; summary of the method: as §2
[17] = target: T3, Chymotrypsin-like elastase family member 2A (Sus scrofa); assay: Percent activity regained after 17h of incubation with hydroxylamine (Non-preincubated Pancreatic elastase).
Summary of the method: (§3)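 Without preincubation, hydroxylamine was added immediately after inhibition at [I]/PPE 200:1, and activity was read after 17 h. With preincubation, the 1:1 [I]/PPE complex stood 20 h at room temperature in buffer before hydroxylamine was added. Activity read at 1–17 h.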

[18] = target: T3, Chymotrypsin-like elastase family member 2A (Sus scrofa); assay: Percent activity regained after 20h of pre-incubation before addition of hydroxylamine (Preincubated Pancreatic elastase).; summary of the method: as §3
[19] = target: T3, Chymotrypsin-like elastase family member 2A (Sus scrofa); assay: Percent activity regained after 17h of incubation with hydroxylamine (Non-preincubated PPE).; summary of the method: as §3
[20] = target: Chymotrypsinogen A (Bos taurus) (UniProt P00766); assay: The second order inactivation rate constant was expressed as inhibition of chymotrypsin (ChT).Inhibitor concentrations were 1.7-58 uM;No inhibition; summary of the method: as §2
[21] = target: T3, Chymotrypsin-like elastase family member 2A (Sus scrofa); assay: The second order inactivation rate constant was expressed as inhibition of porcine pancreatic elastase (PPE).Inhibitor concentrations were 0.04-2.0 uM;No inhibition; conditions: in the assay text read “0.04-2.0 mM” for “0.04-2.0 uM”; summary of the method: as §2

Structure (SMILES): Nc1ccc2c(Cl)c(OCCCBr)oc(=O)c2c1
half-life [1]: 3.2 h
K obs / 1 [2]: 210 M⁻¹ s⁻¹
k obs / 1 [3]: 4000 M⁻¹ s⁻¹
K obs / 1 [4]: 4000 M⁻¹ s⁻¹
[I] [5]: 3.4 µM
K obs / 1 [6]: 10 M⁻¹ s⁻¹

Structure (SMILES): CCCOc1oc(=O)c2cc(NC(=O)NCC)ccc2c1Cl
k obs / 1 [7]: 12000 M⁻¹ s⁻¹
k obs / 1 [8]: > 280000 M⁻¹ s⁻¹
k obs / 1 [9]: 220 M⁻¹ s⁻¹

Structure (SMILES): CCCOc1oc(=O)c2cc(NC(=O)Nc3ccccc3)ccc2c1Cl
k obs / 1 [7]: 5200 M⁻¹ s⁻¹
k obs / 1 [8]: 140000 M⁻¹ s⁻¹
k obs / 1 [9]: 1600 M⁻¹ s⁻¹

Structure (SMILES): COc1oc(=O)c2cc(NC(=O)[C@H](Cc3ccccc3)NC(=O)c3ccccc3)ccc2c1Cl
k obs / 1 [10]: 55 M⁻¹ s⁻¹
k obs / 1 [11]: 180000 M⁻¹ s⁻¹
k obs / 1 [12]: 530 M⁻¹ s⁻¹
Activity regained [19]: 91%
Activity regained [18]: 31%
half-life [13]: > 48 h

Structure (SMILES): CC(C)(C)OC(=O)N[C@H](Cc1ccccc1)C(=O)Nc1ccc2c(Cl)c(OCCCBr)oc(=O)c2c1
K obs / 1 [16]: inactive
K obs / 1 [4]: 1480 M⁻¹ s⁻¹

Structure (SMILES): O=C(Nc1ccccc1)Nc1ccc2c(Cl)c(OCCBr)oc(=O)c2c1
K obs / 1 [16]: inactive
K obs / 1 [4]: 1.2e+06 M⁻¹ s⁻¹
K obs / 1 [6]: 36 M⁻¹ s⁻¹

Structure (SMILES): O=C(CCc1ccccc1)Nc1ccc2c(Cl)c(OCCCBr)oc(=O)c2c1
K obs / 1 [16]: inactive

Structure (SMILES): CCCOc1oc(=O)c2cc(N/C(S)=N/c3ccccc3)ccc2c1Cl
k obs / 1 [7]: 240 M⁻¹ s⁻¹
k obs / 1 [8]: > 170000 M⁻¹ s⁻¹
k obs / 1 [9]: 59 M⁻¹ s⁻¹

Continued, values first:

k obs / 1 [7]: 120 M⁻¹ s⁻¹
k obs / 1 [8]: > 130000 M⁻¹ s⁻¹
k obs / 1 [9]: 79 M⁻¹ s⁻¹
Structure (SMILES): CCCOc1oc(=O)c2cc(N/C(S)=N/Cc3ccccc3)ccc2c1Cl

k obs / 1 [10]: 64 M⁻¹ s⁻¹
k obs / 1 [11]: 130000 M⁻¹ s⁻¹
k obs / 1 [12]: 1600 M⁻¹ s⁻¹
half-life [13]: > 48 h
Structure (SMILES): COc1oc(=O)c2cc(NC(=O)[C@H](Cc3ccccc3)NC(=O)c3cccc(C)c3)ccc2c1Cl

half-life [1]: 2.4 h
K obs / 1 [14]: 410 M⁻¹ s⁻¹
K obs / 1 [15]: 200000 M⁻¹ s⁻¹
[I] [5]: 0.07 µM
K obs / 1 [6]: 1000 M⁻¹ s⁻¹
Structure (SMILES): Nc1ccc2c(Cl)c(OCCBr)oc(=O)c2c1

K obs / 1 [16]: inactive
K obs / 1 [4]: 1320 M⁻¹ s⁻¹
Structure (SMILES): CC(C)(C)OC(=O)N[C@@H](Cc1ccccc1)C(=O)Nc1ccc2c(Cl)c(OCCCBr)oc(=O)c2c1

k obs / 1 [10]: 130 M⁻¹ s⁻¹
k obs / 1 [11]: 170000 M⁻¹ s⁻¹
k obs / 1 [12]: 83 M⁻¹ s⁻¹
Activity regained [17]: 91%
Activity regained [18]: 14%
half-life [13]: > 48 h
Structure (SMILES): COc1oc(=O)c2cc(NC(=O)[C@H](Cc3ccccc3)NC(=O)c3ccc(C)cc3)ccc2c1Cl

k obs / 1 [7]: 6100 M⁻¹ s⁻¹
k obs / 1 [8]: 33000 M⁻¹ s⁻¹
k obs / 1 [9]: 520 M⁻¹ s⁻¹
Structure (SMILES): CCCOc1oc(=O)c2cc(NC(=O)[C@H](Cc3ccccc3)NS(=O)(=O)c3ccc(C)cc3)ccc2c1Cl

k obs / 1 [10]: 30 M⁻¹ s⁻¹
k obs / 1 [11]: 130000 M⁻¹ s⁻¹
k obs / 1 [12]: 64 M⁻¹ s⁻¹
Activity regained [17]: 91%
Activity regained [18]: 6%
Structure (SMILES): COc1oc(=O)c2cc(NC(=O)[C@H](Cc3ccccc3)NC(=O)c3ccc([N+](=O)[O-])cc3)ccc2c1Cl

K obs / 1 [20]: inactive
K obs / 1 [4]: 3210 M⁻¹ s⁻¹
K obs / 1 [21]: inactive
Structure (SMILES): O=C(CCC(=O)OCc1ccccc1)Nc1ccc2c(Cl)c(OCCBr)oc(=O)c2c1
